According to ChEMBL document CHEMBL4390675, “Dopamine D4 Receptor-Selective Compounds Reveal Structure-Activity Relationships that Engender Agonist Efficacy” (J Med Chem, 2019):
Activity calls are given as the source filed them. The calls are words filed in the database; no cut-off is given here.

Assays:
[1] = biological target: T1, D(3) dopamine receptor (Homo sapiens, UniProt P35462); test: Displacement of [3H]N-methylspiperone from human D3 receptor expressed in HEK293 cell membranes measured after 60 mins by scintillation counting method
T1 sequence (P35462 whole entry): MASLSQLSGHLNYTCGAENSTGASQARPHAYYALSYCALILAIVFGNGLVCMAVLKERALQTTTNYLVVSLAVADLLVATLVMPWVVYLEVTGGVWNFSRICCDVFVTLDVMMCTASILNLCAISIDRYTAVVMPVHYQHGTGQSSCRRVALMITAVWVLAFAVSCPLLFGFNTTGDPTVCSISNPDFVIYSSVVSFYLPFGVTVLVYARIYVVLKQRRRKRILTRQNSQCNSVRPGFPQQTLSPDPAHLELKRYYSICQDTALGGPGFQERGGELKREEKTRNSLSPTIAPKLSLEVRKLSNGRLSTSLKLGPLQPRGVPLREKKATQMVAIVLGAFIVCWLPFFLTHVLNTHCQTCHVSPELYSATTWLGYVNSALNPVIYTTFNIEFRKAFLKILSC
Outline: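 HEK293 cells stably expressing human D3R; membranes in EBSS buffer pH 7.4, stored at −80 °C. 20 μg protein/well with 0.4 nM [3H]N-methylspiperone (final), half-log dilutions in 30% DMSO, in triplicate. 60 min at room temperature, then GF/B filtration. Nonspecific binding with 10 μM (+)-butaclamol.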

[2] = biological target: T2, D(4) dopamine receptor (Homo sapiens, UniProt P21917); test: Displacement of [3H]N-methylspiperone from human D4.4 receptor expressed in HEK293 cell membranes measured after 60 mins by scintillation counting method
T2 sequence (P21917 whole entry): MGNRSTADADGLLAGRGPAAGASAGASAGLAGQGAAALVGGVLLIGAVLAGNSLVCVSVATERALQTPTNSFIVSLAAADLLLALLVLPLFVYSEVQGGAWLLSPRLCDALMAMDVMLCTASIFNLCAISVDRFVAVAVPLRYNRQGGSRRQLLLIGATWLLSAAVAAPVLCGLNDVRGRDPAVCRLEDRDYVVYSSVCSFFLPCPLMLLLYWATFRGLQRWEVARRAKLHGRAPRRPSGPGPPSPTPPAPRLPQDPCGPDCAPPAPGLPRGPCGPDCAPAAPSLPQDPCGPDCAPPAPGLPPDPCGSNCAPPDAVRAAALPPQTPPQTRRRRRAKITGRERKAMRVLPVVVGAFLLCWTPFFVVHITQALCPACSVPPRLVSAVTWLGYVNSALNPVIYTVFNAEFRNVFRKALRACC
Outline: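 Frozen HEK293 membranes stably expressing human D4.4R (30 μg/well) in EBSS-bicarbonate buffer, pH 7.4, were incubated with 0.4 nM [3H]N-methylspiperone and half-log compound dilutions (30% DMSO vehicle) for 60 min at room temperature. Nonspecific binding was defined by 10 μM (+)-butaclamol. Samples were filtered on GF/B filters and counted by scintillation.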

[3] = biological target: T1, D(3) dopamine receptor; test: Displacement of [3H](R)-(+)-7-OH-DPAT from human D3 receptor expressed in HEK293 cell membranes measured after 90 mins by scintillation counting method
Outline: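 Fresh HEK293 hD3R membranes (40 μg/well) in 50 mM Tris, 10 mM MgCl2, 1 mM EDTA, pH 7.4 were incubated with 0.5 nM [3H]-(R)-(+)-7-OH-DPAT and half-log compound dilutions in 30% DMSO for 90 min at room temperature. Nonspecific binding was defined with 10 μM (+)-butaclamol. Samples were filtered on PEI-soaked GF/B filters and counted by scintillation.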

[4] = biological target: T2, D(4) dopamine receptor; test: Displacement of [3H](R)-(+)-7-OH-DPAT from human D4.4 receptor expressed in HEK293 cell membranes measured after 90 mins by scintillation counting method
Outline: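 HEK293 cells stably expressing human D4.4R; membranes used fresh in 50 mM Tris, 10 mM MgCl2, 1 mM EDTA, pH 7.4. 60 μg protein/well with 3 nM [3H]-(R)-(+)-7-OH-DPAT (final), half-log dilutions in 30% DMSO, in triplicate. 90 min at room temperature, then GF/B filtration. Nonspecific binding with 10 μM (+)-butaclamol.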

[5] = biological target: T3, D(2) dopamine receptor (Homo sapiens, UniProt P14416); test: Agonist activity at human D2L receptor expressed in CHOK1 cells assessed as inhibition of forskolin-induced cAMP accumulation measured after 30 mins by Eu-cAMP tracer based TR-FRET assay; format: cell-based
T3 sequence (P14416 whole entry, canonical isoform): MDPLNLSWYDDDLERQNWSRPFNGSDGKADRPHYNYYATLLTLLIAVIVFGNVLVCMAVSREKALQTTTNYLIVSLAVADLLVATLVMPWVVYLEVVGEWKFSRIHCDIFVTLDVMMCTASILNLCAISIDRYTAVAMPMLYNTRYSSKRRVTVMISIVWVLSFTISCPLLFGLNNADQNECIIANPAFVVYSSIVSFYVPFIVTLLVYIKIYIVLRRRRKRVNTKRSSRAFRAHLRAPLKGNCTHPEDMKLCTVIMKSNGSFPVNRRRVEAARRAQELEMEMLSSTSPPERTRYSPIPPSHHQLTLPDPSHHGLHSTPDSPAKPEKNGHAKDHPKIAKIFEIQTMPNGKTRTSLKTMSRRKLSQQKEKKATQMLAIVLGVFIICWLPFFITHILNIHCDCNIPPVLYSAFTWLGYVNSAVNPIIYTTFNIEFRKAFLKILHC
Outline: (§1)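 LANCE Ultra TR-FRET cAMP assay in CHO-K1 cells stably expressing human D2R long isoform or D4R. Cells were plated in HBSS/5 mM HEPES/0.2 μM metabisulfite, then immediately given compound plus forskolin (10 μM final) for 30 min at room temperature. Eu-cAMP tracer and ULight-anti-cAMP were added for 2 h in the dark. Values are % of maximal dopamine signal, nonlinear regression of triplicate runs, n = 3–4.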

[6] = biological target: T3, D(2) dopamine receptor; test: Antagonist activity at human D2L receptor expressed in CHOK1 cells assessed as suppression of dopamine-induced inhibition of forskolin-stimulated cAMP accumulation measured after 30 mins by Eu-cAMP tracer based TR-FRET assay relative to dopamine; format: cell-based; conditions: 0.5 h
[7] = biological target: T4, D(4) dopamine receptor (Homo sapiens) (UniProt P21917); test: Agonist activity at human D4 receptor expressed in CHOK1 cells assessed as inhibition of forskolin-induced cAMP accumulation measured after 30 mins by Eu-cAMP tracer based TR-FRET assay relative to dopamine; format: functional, cell-based; outline: as §1
T4 sequence (whole entry): T2 sequence (P21917 whole entry)

[8] = biological target: T2, D(4) dopamine receptor; test: Agonist activity at human D4 receptor expressed in CHOK1 cells assessed as inhibition of forskolin-induced cAMP accumulation measured after 30 mins by Eu-cAMP tracer based TR-FRET assay; format: functional, cell-based; outline: as §1
[9] = biological target: T4, D(4) dopamine receptor (Homo sapiens); test: Antagonist activity at human D4 receptor expressed in CHOK1 cells assessed as suppression of dopamine-induced inhibition of forskolin-stimulated cAMP accumulation measured after 30 mins by Eu-cAMP tracer based TR-FRET assay relative to dopamine; format: functional, cell-based; parameters: concentration or dose not given beside the values
[10] = biological target: T2, D(4) dopamine receptor; test: Antagonist activity at human D4 receptor expressed in CHOK1 cells assessed as suppression of dopamine-induced inhibition of forskolin-stimulated cAMP accumulation measured after 30 mins by Eu-cAMP tracer based TR-FRET assay; format: functional, cell-based
[11] = biological target: T3, D(2) dopamine receptor; test: Agonist activity at human D2L receptor expressed in CHOK1 cells assessed as induction of beta-arrestin recruitment measured after 90 mins by luminescence assay; format: cell-based
Outline: (§2)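 PathHunter enzyme-complementation assay in CHO-K1 cells stably expressing human D2R long isoform, D3R or D4R, seeded overnight in Ham's F12/10% FBS. Compounds were diluted in PBS with 0.2 μM sodium metabisulfite and applied at multiple concentrations for 90 min at 37 °C. Detection reagent was added for 45–60 min at room temperature, then luminescence was read. Values are % of maximal dopamine response, from nonlinear regression of triplicate runs, mean ± SEM, n = 3–4.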

[12] = biological target: T3, D(2) dopamine receptor; test: Antagonist activity at human D2L receptor expressed in CHOK1 cells assessed as inhibition of dopamine-induced beta-arrestin recruitment measured after 90 mins by luminescence assay relative to control; format: cell-based
Outline: (§3)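 Antagonist-mode PathHunter β-arrestin assay in CHO-K1 cells stably expressing human D2R long isoform or D3R, seeded overnight. Compound dilutions in PBS with 0.2 μM metabisulfite were co-incubated with an EC80 dopamine concentration for 90 min at 37 °C. Detection reagent was added for 45–60 min at room temperature, then luminescence was read. Values are % of dopamine EC80 response, from nonlinear regression of triplicate runs, n = 3–4.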

[13] = biological target: T1, D(3) dopamine receptor; test: Agonist activity at human D3 receptor expressed in CHOK1 cells assessed as induction of beta-arrestin recruitment measured after 90 mins by luminescence assay; format: cell-based; outline: as §2
[14] = biological target: T1, D(3) dopamine receptor; test: Antagonist activity at human D3 receptor expressed in CHOK1 cells assessed as inhibition of dopamine-induced beta-arrestin recruitment measured after 90 mins by luminescence assay; format: cell-based; outline: as §3
[15] = biological target: T4, D(4) dopamine receptor (Homo sapiens); test: Agonist activity at human D4 receptor expressed in CHOK1 cells assessed as induction of beta-arrestin recruitment measured after 90 mins by luminescence assay relative to control; format: cell-based; outline: as §2
[16] = biological target: T2, D(4) dopamine receptor; test: Agonist activity at human D4 receptor expressed in CHOK1 cells assessed as induction of beta-arrestin recruitment measured after 90 mins by luminescence assay; format: cell-based; outline: as §2
[17] = biological target: T4, D(4) dopamine receptor (Homo sapiens); test: Antagonist activity at human D4 receptor expressed in CHOK1 cells assessed as inhibition of dopamine-induced beta-arrestin recruitment measured after 90 mins by luminescence assay relative to control; format: cell-based; parameters: concentration or dose not given beside the values
[18] = biological target: T2, D(4) dopamine receptor; test: Antagonist activity at human D4 receptor expressed in CHOK1 cells assessed as inhibition of dopamine-induced beta-arrestin recruitment measured after 90 mins by luminescence assay; format: cell-based; conditions: read-out: IC50
[19] = biological target: D(1A) dopamine receptor (Homo sapiens) (UniProt P21728); test: Agonist activity at D1 receptor (unknown origin) stably expressed in CHOK1 cells assessed as induction of beta-arrestin recruitment measured after 90 mins by luminescence assay; format: cell-based
Chain of D(1A) dopamine receptor (Homo sapiens) (P21728 whole entry): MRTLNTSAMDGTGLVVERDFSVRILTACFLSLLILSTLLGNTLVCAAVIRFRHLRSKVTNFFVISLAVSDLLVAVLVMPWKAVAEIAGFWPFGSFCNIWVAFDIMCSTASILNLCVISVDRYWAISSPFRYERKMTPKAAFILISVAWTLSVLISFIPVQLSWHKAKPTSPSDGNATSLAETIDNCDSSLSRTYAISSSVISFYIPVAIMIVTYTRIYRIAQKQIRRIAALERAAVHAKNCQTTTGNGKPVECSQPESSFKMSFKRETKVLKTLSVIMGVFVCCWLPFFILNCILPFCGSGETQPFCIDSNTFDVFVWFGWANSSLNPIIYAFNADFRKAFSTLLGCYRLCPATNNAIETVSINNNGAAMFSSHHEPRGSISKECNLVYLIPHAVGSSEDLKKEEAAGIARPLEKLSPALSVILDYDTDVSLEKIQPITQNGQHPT

[20] = biological target: D(1B) dopamine receptor (Homo sapiens) (UniProt P21918); test: Agonist activity at D5 receptor (unknown origin) stably expressed in CHOK1 cells assessed as induction of beta-arrestin recruitment measured after 90 mins by luminescence assay; format: cell-based
Chain of D(1B) dopamine receptor (Homo sapiens) (P21918 whole entry): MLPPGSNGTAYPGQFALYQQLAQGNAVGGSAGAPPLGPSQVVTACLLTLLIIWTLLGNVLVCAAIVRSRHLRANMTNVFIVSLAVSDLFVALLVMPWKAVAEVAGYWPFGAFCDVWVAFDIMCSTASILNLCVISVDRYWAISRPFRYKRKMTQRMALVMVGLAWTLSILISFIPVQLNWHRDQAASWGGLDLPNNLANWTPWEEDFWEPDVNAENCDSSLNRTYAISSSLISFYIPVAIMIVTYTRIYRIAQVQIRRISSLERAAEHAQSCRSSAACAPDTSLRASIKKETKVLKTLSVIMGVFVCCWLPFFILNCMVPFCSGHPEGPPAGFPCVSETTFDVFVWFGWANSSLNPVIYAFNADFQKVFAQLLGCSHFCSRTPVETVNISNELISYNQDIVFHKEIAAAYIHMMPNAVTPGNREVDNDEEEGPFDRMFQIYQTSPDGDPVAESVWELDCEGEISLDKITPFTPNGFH

[21] = biological target: D(1A) dopamine receptor (Homo sapiens) (UniProt P21728); test: Antagonist activity at D1 receptor (unknown origin) stably expressed in CHOK1 cells assessed as inhibition of dopamine-induced beta-arrestin recruitment measured after 90 mins by luminescence assay; format: cell-based
[22] = biological target: D(1B) dopamine receptor (Homo sapiens) (UniProt P21918); test: Antagonist activity at D5 receptor (unknown origin) stably expressed in CHOK1 cells assessed as inhibition of dopamine-induced beta-arrestin recruitment measured after 90 mins by luminescence assay; format: cell-based
[23] = biological target: T3, D(2) dopamine receptor; test: Agonist activity at human D2L receptor expressed in CHOK1 cells assessed as inhibition of forskolin-induced cAMP accumulation measured after 30 mins by Eu-cAMP tracer based TR-FRET assay relative to dopamine; format: cell-based; conditions: 0.5 h
[24] = biological target: T3, D(2) dopamine receptor; test: Agonist activity at human D2L receptor expressed in CHOK1 cells assessed as induction of beta-arrestin recruitment measured after 90 mins by luminescence assay relative to control; format: cell-based
Outline: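 PathHunter enzyme-complementation assay in CHO-K1 cells stably expressing human D2R long isoform, seeded 2625 cells/well and incubated overnight. Compounds diluted in PBS with 0.2 μM sodium metabisulfite, tested at multiple concentrations, 90 min at 37 °C. Detection reagent then 45–60 min at room temperature, luminescence read. Normalized to maximal dopamine response. Nonlinear regression of triplicate runs, n = 3–4.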

[25] = biological target: T1, D(3) dopamine receptor; test: Agonist activity at human D3 receptor expressed in CHOK1 cells assessed as induction of beta-arrestin recruitment measured after 90 mins by luminescence assay relative to control; format: cell-based; outline: as §2
[26] = biological target: T3, D(2) dopamine receptor; test: Antagonist activity at human D2L receptor expressed in CHOK1 cells assessed as inhibition of dopamine-induced beta-arrestin recruitment measured after 90 mins by luminescence assay; format: cell-based; outline: as §3

Row | Structure (SMILES) | Ki [1] | Ki [2] | Ki [3] | Ki [4] | EC50 [5] | inhibition (INH) [6] | Emax [7] | EC50 ([8]; read-out: EC50) | inhibition [9] | IC50 [10] | EC50 [11] | INH [12] | EC50 [13] | IC50 ([14]; read-out: IC50) | Emax [15] | IC50 [18] | Activity [19] | Activity [20] | inhibition [21] | inhibition [22] | also measured
1 | Cc1cccc(NC(=O)CN2CCC(c3ccccc3)CC2)c1 | 0.433 µM | 0.0258 µM | 0.777 µM | 0.0014 µM | Not Active | 100% | 32.9% | 0.0154 µM | 46.7% | 0.002 µM | Not Active | 99.7% | Not Active | > 50 µM | 14% | 0.135 µM | inactive | inactive | inactive | inactive | EC50 ([16]; read-out: EC50): 0.242 µM; inhibition [17]: 93.3%
2 | Cc1cccc(NC(=O)CCN2CCN(c3ccccn3)CC2)c1 | 3.79 µM | 0.297 µM | 0.781 µM | 0.0322 µM |  |  |  | 0.612 µM |  | 1.63 µM |  | 77.7% |  | > 50 µM |  | 1.09 µM | inactive | inactive | inactive | inactive | Emax [23]: 79.7%; Emax [24]: 44.1%; Emax [25]: 41.4%; EC50 ([13]; read-out: EC50): 1.6 µM; EC50 [16]: Not Active
3 | Cc1cccc(NC(=O)CN2CCC(c3ccccn3)CC2)c1 | 1.68 µM | 0.0542 µM | 0.167 µM | 0.00395 µM | Not Active |  | 61.9% | 0.0027 µM | 53.8% | 0.0684 µM | Not Active | 94.8% |  | > 100 µM | 22.5% | 0.191 µM | inactive | inactive | inactive | inactive | EC50 ([13]; read-out: EC50): > 100 µM; EC50 ([16]; read-out: EC50): 0.473 µM; inhibition [17]: 81.7%
4 | O=C(CN1CCN(c2ccc(Cl)cn2)CC1)Nc1cncnc1 | > 50 µM | > 50 µM |  |  | Not Active | 76.2% |  |  |  | > 100 µM | Not Active | Not Active | Not Active |  |  | > 100 µM |  |  |  |  | EC50 [8]: Not Active; IC50 [26]: Not Active; IC50 [14]: Not Active; EC50 [16]: Not Active
